Results on nine molecules are retold here after ChEMBL document CHEMBL5316309, “Discovery of BAY-390, a Selective CNS Penetrant Chemical Probe as Transient Receptor Potential Ankyrin 1 (TRPA1) Antagonist” (J Med Chem, 2023).

Data set [1] has as its target T1, Transient receptor potential cation channel subfamily A member 1 (Homo sapiens, UniProt O75762). The data set is described as follows: Antagonist activity at human wildtype TRPA1 channel expressed in CHO-K1 cells tagged with GCaMP6 by measuring calcium flux measured after […] by FLIPR tetra analysis. In kind it is cell-based. (In general: Calcium assays in cells follow changes in intracellular calcium, usually with a dye or a luminescent sensor.)

Data set [2] deals with Transient receptor potential cation channel subfamily A member 1 (Rattus norvegicus, UniProt Q6RI86). The data set is described as follows: Antagonist activity at rat TRPA1 channel expressed in CHO-K1 cells tagged with GCaMP6 by measuring calcium flux measured after 10 mins by FLIPR tetra analysis. In kind it is cell-based.
Sequence of Transient receptor potential cation channel subfamily A member 1 (Rattus norvegicus, UniProt Q6RI86) (Q6RI86 whole entry): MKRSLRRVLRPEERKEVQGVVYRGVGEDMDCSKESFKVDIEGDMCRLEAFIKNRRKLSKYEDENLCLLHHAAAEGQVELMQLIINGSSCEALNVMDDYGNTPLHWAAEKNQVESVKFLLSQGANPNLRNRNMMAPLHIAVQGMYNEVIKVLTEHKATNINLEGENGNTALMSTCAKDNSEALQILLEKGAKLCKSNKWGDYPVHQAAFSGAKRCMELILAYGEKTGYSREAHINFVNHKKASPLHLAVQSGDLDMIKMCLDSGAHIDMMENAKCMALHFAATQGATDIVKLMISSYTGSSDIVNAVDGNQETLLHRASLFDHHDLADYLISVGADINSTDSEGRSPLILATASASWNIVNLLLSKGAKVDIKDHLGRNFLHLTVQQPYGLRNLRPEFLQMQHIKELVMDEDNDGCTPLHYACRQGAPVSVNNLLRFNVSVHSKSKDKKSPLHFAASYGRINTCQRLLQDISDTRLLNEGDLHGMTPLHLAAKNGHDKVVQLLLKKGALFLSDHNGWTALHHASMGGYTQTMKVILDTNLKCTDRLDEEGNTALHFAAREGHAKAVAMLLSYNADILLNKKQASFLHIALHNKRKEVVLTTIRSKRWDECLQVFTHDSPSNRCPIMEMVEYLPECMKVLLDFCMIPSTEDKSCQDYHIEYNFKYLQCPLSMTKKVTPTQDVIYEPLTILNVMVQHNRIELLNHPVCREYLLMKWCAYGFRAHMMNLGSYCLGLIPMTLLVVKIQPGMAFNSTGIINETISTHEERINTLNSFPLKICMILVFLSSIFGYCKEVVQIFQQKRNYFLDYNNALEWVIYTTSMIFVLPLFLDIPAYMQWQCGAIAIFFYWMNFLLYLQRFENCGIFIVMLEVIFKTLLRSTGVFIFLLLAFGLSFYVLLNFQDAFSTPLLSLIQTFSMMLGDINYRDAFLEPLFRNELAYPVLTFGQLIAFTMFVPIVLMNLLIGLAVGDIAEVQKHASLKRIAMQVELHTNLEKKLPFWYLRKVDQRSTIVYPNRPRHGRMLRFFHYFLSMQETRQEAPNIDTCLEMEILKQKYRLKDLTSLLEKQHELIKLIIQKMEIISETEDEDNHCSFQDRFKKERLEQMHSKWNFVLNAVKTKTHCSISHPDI
Data set [3] deals with T1, Transient receptor potential cation channel subfamily A member 1. The data set is described as follows: Antagonist activity at human TRPA1 channel expressed in CHO-K1 cells tagged with GCaMP6 by measuring calcium flux measured after 10 mins by FLIPR tetra analysis. It counts as cell-based.
The nature of data set [4]: Mutagenecity in Salmonella typhimurium by Ames test. In kind it is toxicity. Particulars: salmonella sp. (In general: In the Ames test, an excess of revertant colonies over the control signals mutagenicity.)
For another data set, the system named is Rattus norvegicus. The data set is described as follows: Antiallodynic activity against spinal nerve ligation neuropathic pain Sprague-Dawley rat model assessed as paw withdrawal threshold administered at 30 mg/kg, po bid post SNL surgery. To be noted: time <= 10.0 day, TDE = time-dependent effect. In kind it is functional, organism-based. In outline: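 Male Sprague Dawley rats, 100–120 g, had spinal nerve ligation under isoflurane. Oral dosing b.i.d. on days 15–24 post surgery in DMSO/Solutol/water 10/40/50 at 5 mL/kg; gabapentin 30 mg/kg q.d. as control. Von Frey up-and-down thresholds, blinded, on both hind paws at day 11 (baseline) and days 15, 18, 21, 24, 2 h after morning dose. Kruskal–Wallis with Dunn versus vehicle.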

T1 sequence (O75762 whole entry): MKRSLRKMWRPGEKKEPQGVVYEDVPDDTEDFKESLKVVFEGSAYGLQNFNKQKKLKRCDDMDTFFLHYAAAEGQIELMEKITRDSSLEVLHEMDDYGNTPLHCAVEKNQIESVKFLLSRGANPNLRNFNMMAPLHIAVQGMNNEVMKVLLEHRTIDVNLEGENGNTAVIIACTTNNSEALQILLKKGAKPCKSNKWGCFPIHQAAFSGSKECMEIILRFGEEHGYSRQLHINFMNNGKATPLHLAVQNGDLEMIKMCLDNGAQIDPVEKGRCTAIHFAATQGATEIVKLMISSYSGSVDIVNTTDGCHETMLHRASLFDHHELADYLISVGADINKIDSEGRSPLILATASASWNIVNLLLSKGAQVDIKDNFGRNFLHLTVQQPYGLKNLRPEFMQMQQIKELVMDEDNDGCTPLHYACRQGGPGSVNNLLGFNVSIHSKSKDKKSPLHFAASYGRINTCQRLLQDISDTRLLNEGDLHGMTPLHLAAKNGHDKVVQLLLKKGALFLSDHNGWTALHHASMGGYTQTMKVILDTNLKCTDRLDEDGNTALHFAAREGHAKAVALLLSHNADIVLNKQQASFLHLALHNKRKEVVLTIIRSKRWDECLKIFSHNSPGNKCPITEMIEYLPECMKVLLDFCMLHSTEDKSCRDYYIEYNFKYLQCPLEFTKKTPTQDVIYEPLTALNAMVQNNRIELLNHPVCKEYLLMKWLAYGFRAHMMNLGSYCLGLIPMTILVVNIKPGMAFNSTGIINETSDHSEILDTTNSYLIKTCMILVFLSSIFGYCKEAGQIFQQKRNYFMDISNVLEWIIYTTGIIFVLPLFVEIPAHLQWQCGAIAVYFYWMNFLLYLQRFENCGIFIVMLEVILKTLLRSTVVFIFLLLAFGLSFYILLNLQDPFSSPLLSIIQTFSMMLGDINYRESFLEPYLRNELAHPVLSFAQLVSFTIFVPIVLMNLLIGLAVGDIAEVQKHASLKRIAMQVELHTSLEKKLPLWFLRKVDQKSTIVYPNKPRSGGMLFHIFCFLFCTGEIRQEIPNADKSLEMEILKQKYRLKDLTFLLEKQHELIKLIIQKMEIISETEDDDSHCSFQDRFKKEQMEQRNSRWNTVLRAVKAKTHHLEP

In the case of `C#CC(CC)(CC)NC(=O)c1cccnc1NC1CC(F)(F)C1`, in data set [1], the IC50 (in general, the concentration needed to halve the response being measured) was determined as 1 nM. `COc1cc(N[C@@H]2CCCC[C@]2(O)C(F)(F)F)ccc1F` [BAY-9897]: the 50% inhibitory concentration (IC50) in data set [2] and in data set [3] was more than 25000 nM throughout. Also, in data set [4], the Activity result was “Non-Toxic”. For the molecule `N#Cc1ccc(NC2CCCCC2(O)C(F)(F)F)cc1C(F)(F)F` (racemic), the IC50 is more than 25000 nM in data set [2] and 19000 nM in data set [3]. The Activity result in data set [4] is “Non-Toxic”. In the case of `Cn1c(=O)c2c(CC(=O)Nc3nc(-c4ccc(F)c(C(F)(F)F)c4F)cs3)csc2n(C)c1=O`, the IC50 in data set [1] was determined as 6800 nM.

Turning to `Cc1cc2[nH]ncc2cc1-c1ccccc1C(F)(F)F`, the IC50 in data set [1] was determined as 14 nM.

With `CC1(C)CCCC(O)(C(F)(F)F)C1Cc1ccc(C#N)cc1` (mixture of isomers), the IC50 came out at 7570 nM in data set [2] and 390 nM in data set [3]. Turning to `NCC1(CC(=O)O)CCCCC1`, the Activity entry with Rattus norvegicus is “Tde”. As for `C[C@@H](C(=O)Nc1ccnc(-c2cnc(N3CCC[C@H]3C(F)(F)F)nc2)n1)n1cnc2c1c(=O)n(C)c(=O)n2C`, the IC50 in data set [1] amounted to 64 nM. In the case of `COCCCOc1cccc([C@H]2NC(=S)Nc3c2oc2ncccc32)c1`, the IC50 in data set [1] stood at 67 nM.
